# This is a sample that favours compounds with a hit; in the whole collection about 2.3% have one here.
# TROY signal inh – blocks TROY-dependent signaling in reporter cells; AID 1347056; Q293 LMP1-TROYcd NF-kB luciferase reporter, 4 h; hit rate 0.98% among 360,000; inhibition, % at 10 µM;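 active = compounds whose plate-normalised and pattern-corrected inhibition of the luciferase reporter signal at the single screening dose is 50% or more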
# TWEAK Fn14 block – blocks TWEAK-Fn14 interaction in a reporter cell assay | TWEAK-stimulated Fn14 reporter cells, luciferase luminescence, 8 h | inhibition, % at 10 µM | hit rate 2% among 360,000 | AID 1159606; in the data active = inhibition above about 50%
# LGR2 antag – Drosophila LGR2 receptor signaling inhibition | HEK293 LGR2, CRE-luciferase, bursicon-stimulated, 4 h | inhibition, % at 9.99 µM | hit rate 0.35% among 380,000;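 active = drop in luminescence signal, shown as inhibition above about 50% in the replicate tests, limit read from the data, passing the limit was not always enough; inconclusive = probably only some replicates passing the limit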;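 note: agonist challenge used bursicon conditioned medium at about half maximal strength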
# EWS-Fli inh – inhibitors of EWS/Fli oncoprotein transcriptional activity | A673 NR0B1-luciferase reporter, viability-normalised | inhibition, % at 12.6 µM | hit rate 0.67% among 350,000 | AID 651661;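 active = mean inhibition of at least 50% after viability correction, with every replicate also passing that limit; inconclusive = mean reaches 50% but only one of two replicates passes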;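 note: firefly luciferase signal divided by Alamar Blue viability fluorescence both relative to DMSO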
# Xi reactivation – activators of X-chromosome reactivation in mouse fibroblasts; XiGFP mouse fibroblasts, % GFP-positive cells imaging, 3 d; cells co-treated with 5-aza-dC sensitizer; scaled so ellipticine positive control = 100%; activation, % at 7.58 µM; hit rate 0.055% among 360,000;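 active = mean normalized replicate activation at least 10% and every replicate at or above 10%; inconclusive = only one of the two criteria met; inactive = mean below 10% and not all replicates reach 10%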;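 note: 0% = median of on-plate neutral control wells and 100% = ellipticine 6 µM median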
#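 System: 68-5-11 XiGFP fibroblast line | Buffer or medium: DMEM containing 5-aza-dC | Compound: Single point | Times: Compounds 3 days, fix/stain 15 min at room temperature | Benchmarks: Positive control ellipticine, 6 µM final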
# FN deposition inh – fibronectin deposition inhibition; AH1F fibroblasts, Alexa488-fibronectin deposition fluorescence, overnight; hit rate 0.086% among 350,000; inhibition, % at 12.6 µM;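 active = mean inhibition across replicates of 30% or more, regardless of how many single replicates reach that level; inconclusive = mean under 30% yet at least half of replicates reach 30%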;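 note: positive control wells lacked labelled fibronectin entirely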
#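 test system = AH1F fibroblasts assembling fluorescent fibronectin matrix | quantity = 10000 AH1F cells per well | buffer or medium = DMEM plus 2% serum, read in PBS | doses = single dose, pinned | incubation = 1 h cell attachment, overnight exposure to compound and label | detection = fluorescence at 485 nm excitation, 525 nm emission | read-out basis = inhibition from reduced deposited-fibronectin fluorescence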
# * marks the source's active call; other numbers are inactive results; ? = inconclusive; · = no result shown; ! = a repeat was not active.
SMILES,TROY signal inh,TWEAK Fn14 block,LGR2 antag,EWS-Fli inh,Xi reactivation,FN deposition inh
O=C(C[C@H]1C[C@@H]2c3cc(NC(=O)NC4CCCC4)ccc3O[C@@H]2[C@H](CO)O1)NCC1CC1,·,·,-7,4,0,-4
COc1ccc2nc(Nc3nc(C)c(C(C)=O)s3)sc2c1,-3,64*,·,·,·,-4
O=C(NC1CCCCC1)c1noc2c1CCCCC2,42,55*,-57,·,·,0
COc1ccc(C(=O)NC(CO)c2nnc(SCc3ccc(Cl)c(Cl)c3)n2C)cc1 (stereo unspecified),9,12,-6,·,·,·
O=C(/C=C/c1ccccc1)Nc1scc(-c2ccccc2)c1C(=O)O,27,52*,-10,-78,0,-13
COc1ccc2c3c(n(C)c2c1)[C@@H](CO)N(Cc1ccccc1)CC31CN(S(C)(=O)=O)C1,·,·,-32,-14,1,·
CN1CCc2c(sc(NC(=O)c3ccc([N+](=O)[O-])o3)c2C(N)=O)C1,65*,52*,3,67*,0,9
C[C@H]1CN([C@@H](C)CO)C(=O)Cc2cc(NS(=O)(=O)c3cccs3)ccc2O[C@H]1CN(C)Cc1ccc(C(=O)Nc2ccccc2N)cc1,·,·,0,·,0,·
Cc1ccc(/C=N\NC(=O)/C(=C\Nc2nccc(C)n2)NC(=O)c2ccccc2)cc1,17,-8,4,-7,0,-1
CC(C)(C)c1ccc(/C=N/N2C(=O)CSC2=S)cc1,38,68*,-5,10,0,0
CN(C)c1ccc(C(O)Cc2nc3ccccc3n2C)cc1 (stereo unspecified),79*,74*,50,-58,0,-10
Cc1cc(-c2ccc(C)c(S(=O)(=O)NCc3cccc(Br)c3)c2)on1,8,-12,14,7,0,-1
CN(C)C(=O)C[C@H]1C[C@H]2c3cc(NC(=O)NC4CCCC4)ccc3O[C@H]2[C@@H](CO)O1,·,·,-6,2,0,-7
CCS(=O)(=O)c1nc(S(=O)(=O)c2ccc(C)cc2)c(N2CCCC(C)C2)s1 (stereo unspecified),7,26,13,·,0,1
O=C(Nc1ccc(F)cc1)c1nn(-c2ccccc2)c(=O)cc1Cl,19,55*,75*,11,0,·
Cc1ccc(S(=O)(=O)Nc2cccc3c2O[C@@H](CN(C)S(C)(=O)=O)[C@@H](C)CN([C@@H](C)CO)C3=O)cc1,·,·,2,-7,0,·
COC(=O)c1ccc(-c2nc3cc(Cl)c(N)cc3s2)cc1,71*,87*,·,·,·,·
O=C(NCCC1=CCCCC1)c1coc(=O)c(Br)c1,9,92*,·,·,·,·
Cc1ccc(NC(=O)c2noc3c2CCc2ccccc2-3)cc1,-38,-14,·,·,·,-4
Cc1ccc(-c2csc(NC(=O)c3cc([N+](=O)[O-])ccc3N3CCOCC3)n2)cc1,26,-27,-7,-2,0,-5
O=C(NCCc1cccc(Cl)c1)c1ccc(OC2CCN(Cc3ccccn3)CC2)cc1,73*,82*,10,40,0,6
C[C@H](CO)N1C[C@H](C)[C@H](CN(C)C(=O)Nc2ccc(C(F)(F)F)cc2)Oc2ccc(NC(=O)CCCCCC(=O)Nc3ccccc3N)cc2C1=O,·,·,-7,18,0,-4
O=C(NCc1ccccc1)c1c[nH]c2ccc(S(=O)(=O)Nc3ccc4c(c3)OCCO4)cc2c1=O,·,3,0,·,·,·
Fc1ccc2cc(CCO[C@H]3CCCCO3)ncc2c1,3,34,-45,33,0,-5
Cc1cc(C)n(Cc2ccc(NC(=O)c3ccc(COc4ccccc4Br)cc3)cc2)n1,23,60*,·,·,·,·
SMILES,TROY signal inh,TWEAK Fn14 block,LGR2 antag,EWS-Fli inh,Xi reactivation,FN deposition inh
CN(CC(=O)Nc1ccccc1Cl)C(=O)COC(=O)c1nc(Cl)c(Cl)c(Cl)c1Cl,54*,86*,-16,23,0,3
Cc1nn(-c2ccccc2)c(N2CCCC2)c1/C=N/NC(=S)Nc1ccccc1F,64*,26,-39,12,0,1
CCOC(=O)c1sc(NC(=O)c2cccnc2)c(C#N)c1C,-20,4,-19,·,·,·
O=C(C[C@@H]1CC[C@H](NC(=O)c2cccc(F)c2)[C@H](CO)O1)NCc1ccc(Oc2ccccc2)cc1,·,·,-11,12,0,·
Cc1cccc(-n2ccnc2SCC(=O)Nc2ccc3c(c2)OCCO3)c1,51*,6,-46,·,·,·
CCCCC(=O)Nc1ccccc1C(=O)OCC(=O)c1ccc2c(c1)OCCO2,13,10,2,·,0,1
CS(=O)(=O)c1ccc(C(=O)OCc2nnc(-c3ccc(Cl)cc3)o2)cc1[N+](=O)[O-],66*,64*,·,·,·,·
Cc1cc(Cl)ccc1OC(C)C(=O)Nc1ccc(C(=O)Nc2ccccc2C(=O)O)cc1 (stereo unspecified),57*,37,13,·,0,·
CC(C)[C@H](NS(=O)(=O)c1ccccc1)C(=O)OCC(=O)N1N=C(c2ccc(Cl)cc2)CC1c1ccco1 (stereo partly specified),39,56*,-6,-4,0,·
CCC(=O)Nc1ccc2c(c1)ncn2-c1ccc(C)cc1,-80,16,-35,-94,0,-8
O=c1c(-c2ccc(Cl)cc2)coc2c(CN3CCCCC3)c(O)ccc12,-25,4,0,-11,0,2
O=C(O)c1ccc(NC2=C(Cl)C(=O)c3ccccc3C2=O)cc1,42,43,10,?,0,1
O=C(CNc1cccc2ccccc12)N/N=C/c1ccc([N+](=O)[O-])o1,17,56*,19,36,0,12
O=C(c1ccncc1)N1CC(=O)N2[C@H](CO)[C@H](c3ccc(-c4cccnc4)cc3)[C@H]2C1,·,·,-9,1,0,·
C/C=C/c1ccc2c(c1)O[C@@H](CN(C)C)[C@@H](C)CN([C@@H](C)CO)S2(=O)=O,·,·,-30,-9,-1,-7
Cc1ccc(/C=N/Nc2cccc(C(=O)O)c2)s1,-25,-18,58*,·,0,5
C[C@@H]1CN([C@@H](C)CO)C(=O)c2cc(C#Cc3ccccn3)cnc2O[C@H]1CN(C)CC1CCCC1,·,·,-18,-7,0,0
COc1ccc(-c2cn3cc(C)ccc3n2)cc1F,61*,76*,90*,-9,0,0

# Assay outcomes deposited in PubChem by several laboratories.
